The nature of series [1]: Plasma and tissue D, DA, DOH after a single gavage dose of D/DA. The format is in vivo, male C57BL/6 mice. Put shortly:
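Male C57BL/6 mice, 6–7 weeks old, 5 per group, got one gastric gavage of 3 mg D/DA (1.8 mg D + 1.2 mg DA) in 0.3 mL of 10% ethanol/20% PEG400/3.3% Tween80/66.7% USP 5% dextrose. Plasma (cardiac puncture, heparin) and tissues were collected at time points over 24 h. Water homogenates (ice bath) were extracted with ethyl acetate. Analysis was HPLC-UV, except prostate by UHPLC-MS/MS.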

A short description of series [2]: Plasma and tissue D, DA, DOH after sub-chronic dietary AGN exposure. The conditions noted are these: for Terminal-bleed plasma level by HPLC-UV: 0.5% and 1% AGN diet, 6 weeks, all but one mouse; for concentration at 6 weeks: male, C57BL/6J, mouse, oral. Type of series: in vivo, male C57BL/6J mice. Put shortly:
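Male C57BL/6J mice, 6 weeks old, 10 per group, were fed AIN-93M diet containing 0.5% or 1% (w/w) AGN extract ad libitum for 6 weeks. Terminal plasma was taken by cardiac puncture (heparin) under anesthesia, 1–4 pm. Tissues were homogenized in 4 volumes of water. Samples were extracted with ethyl acetate and analyzed by HPLC-UV, with D and DA quantitated together. Values are mean ± SE, n=5.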

The conditions of series [3]: rat, in vivo; cited from earlier work.
Another series concerns cytochrome p450 (Cyp). The conditions noted are these: orally administered general Cyp inhibitor; ref Zhang et al., 2015b; cited from earlier work.
Series [4] is described as follows: Plasma, tissue and urine pyranocoumarins after repeated i.p. AGN. Particulars: 3 h after last i.p. injection of AGN. Type of series: in vivo, CD-1 mice. Put shortly:
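CD-1 mice, 8–10 weeks old, 6 per sex per group, were kept on AIN-93M diet. They received i.p. vehicle or AGN extract at 100, 200 or 300 mg/kg in 0.3 mL, six days/week for 4 weeks, with dose adjusted weekly to body weight. Blood and organs were taken 3 h after the last injection. Extracts were made with ethyl acetate and analyzed by HPLC-UV; n=4~6 per dose group.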

Where [5] appears, read: adipose, single gavage 3 mg D/DA.
Setting [6] is: kidney, single gavage 3 mg D/DA.
The mark [7] stands for this setting: male, C57BL/6, mouse, plasma, po, 3 mg.
Where [8] appears, read: prostate, single gavage 3 mg D/DA.

As to `CC(C)=CC(=O)O[C@H]1Cc2cc3ccc(=O)oc3cc2OC1(C)C` [D, decursin], the Cmax in series [1] (setting [5]) came out at 1.75 µmol/kg; in series [1] (brain, single gavage 3 mg D/DA), 1.00 µmol/kg; in series [1] (setting [6]), 0.42 µmol/kg; in series [1] (liver, single gavage 3 mg D/DA), 0.38 µmol/kg; in series [1] (lung, single gavage 3 mg D/DA), 0 µmol/kg; in series [1] (setting [7]), 0.38 µM. The compound also had a Cmax in series [1] (setting [8]) of 4.90 µmol/kg. For the same compound, the Tmax in series [1] (male, C57BL/6, mouse, po, 3 mg) turned out to be 1 h. For the same compound, the “Terminal-bleed plasma level by HPLC-UV” value in series [2] was “below limit of detection”. Besides, the Reported safe dose in series [3] is recorded as 250 mg D/kg. For the same compound, the “Increase of prostate retention on blocking Cyp activities” value in the series with cytochrome p450 (Cyp) is listed as 2 orders of magnitude.

For the compound `C/C=C(/C)C(=O)O[C@H]1Cc2cc3ccc(=O)oc3cc2OC1(C)C` [DA, decursinol angelate], the Cmax in series [1] (setting [5]) amounted to 7.26 µmol/kg; in series [1] (brain, single gavage 3 mg D/DA), 1.78 µmol/kg; in series [1] (setting [6]), 5.51 µmol/kg; in series [1] (liver, single gavage 3 mg D/DA), 2.95 µmol/kg; in series [1] (lung, single gavage 3 mg D/DA), 3.13 µmol/kg; in series [1] (setting [7]), 0.76 µM. This compound also came in with a Cmax in series [1] (setting [8]) of 14.80 µmol/kg. Further, the Tmax in series [1] (male, C57BL/6, mouse, po, 3 mg) is 1 h. Further, in series [2], the “Terminal-bleed plasma level by HPLC-UV” value is “below limit of detection”. For the same compound, in the series with cytochrome p450 (Cyp), the “Increase of prostate retention on blocking Cyp activities” value is 2 orders of magnitude.

Take `CC1(C)Oc2cc3oc(=O)ccc3cc2C[C@@H]1O` [DOH, decursinol]: the Cmax in series [1] (setting [5]) was found to be 28.5 µmol/kg; in series [1] (brain, single gavage 3 mg D/DA), 23.3 µmol/kg; in series [1] (setting [6]) it was 50.4 µmol/kg; in series [1] (liver, single gavage 3 mg D/DA), 47.8 µmol/kg; in series [1] (lung, single gavage 3 mg D/DA), 31.6 µmol/kg; in series [1] (setting [7]) it was 39.8 µM. Moreover, the Cmax in series [1] (setting [8]) came out at 46.4 µmol/kg. The time to peak (Tmax) in series [1] (male, C57BL/6, mouse, po, 3 mg) is 1 h. For the same compound, the concentration at 6 weeks in series [2] (brain) came out at 2.97 µM; in series [2] (kidney), 14.4 µM; in series [2] (liver), 41.1 µM; in series [2] (lung) it was 3.33 µM; in series [2] (plasma, 0.5 % AGN in diet) it was 0.99 ± 0.11 µM; in series [2] (plasma, 1 % AGN in diet) it was 2.44 ± 0.52 µM. Besides, in series [2] (prostate), the concentration at 6 weeks came out at 12.8 µM. In series [4], the “Content in liver, lung, kidney and brain relative to plasma” value is “lower than its plasma level”.

(Values after paper PMC4872389 (The American journal of Chinese medicine, 2016).)
